# Compound activity (PubChem BioAssay)
# Rows were chosen to be rich in hits. Some 2.9% of all compounds tested hit in one or more screens of this group.
# SENP1 inh: human SENP1 catalytic domain inhibitors, primary screen, biochemical, FRET, uHTS; Sentrin-specific protease 1 (Homo sapiens), Q9P0U3; 360,000 compounds, 0.21% hits; recombinant SENP1 catalytic domain, CyPet-SUMO1-YPet FRET cleavage; AID 624204, 2012; inhibition, % at 10 µM;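 active means inhibition at least 30% at 10 µM, raw YFP signal under a set limit, fluorescence ratio 0.5 to 1.5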;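 further: 0% = enzyme with DMSO and 100% = no enzyme wells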
#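 Assay system – human recombinant His6-tagged SENP1 catalytic domain enzyme · Input – SENP1 enzyme, 20 pM final · Buffer or medium – Tris pH 8 buffer plus EDTA, NaCl, BME, BSA, NP40, catalase · Schedule – 50 min reaction at room temperature · Technique – FRET read of cyan and yellow fluorescence · Control set – no-enzyme wells low, DMSO-plus-enzyme wells high control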
# SENP8 block-1: SENP8 protease inhibitors, primary screen, biochemical, luminescence; purified SENP8, Z-RLRGG-aminoluciferin cleavage; inhibition, % at 10 µM; 330,000 compounds, 1.2% hits; Sentrin-specific protease 8 (Homo sapiens), Q96LD8; in the data active means inhibition above about 50%
# Apaf-1 inh: inhibitors of human Apaf-1 apoptosome, primary screen, biochemical, DEVD-Rh110 fluorescence, uHTS; reconstituted apoptosome caspase-3 activity; AID 489030, 2010; inhibition, % at 20 µM; 330,000 compounds, 0.71% hits; Apoptotic protease-activating factor 1 (Homo sapiens), O14727; active means inhibition of at least 40% at 20 µM;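 further: plate controls were DMSO wells for no effect and DEVD-CHO caspase inhibitor wells for full effect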
#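 System: Apoptosome proteins | Medium: Hepes pH 7.5 with detergent and BSA | Also added: Cytochrome c trigger plus (Z-DEVD)2-Rh110 caspase-3 substrate | Incubation: 30 min compound preincubation, 50 min activation, room temperature | Detection: Rhodamine 110 fluorescence at Ex 480/Em 540 nm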
# SENP7 block: SENP7 protease inhibitors, primary screen, biochemical, luminescence, uHTS | Sentrin-specific protease 7 (Homo sapiens), Q9BQF6 | recombinant SENP7, Z-RLRGG-aminoluciferin luminescence, 40 min | inhibition, % at 5 µM | 330,000 compounds, 1.5% hits | AID 434973, 2010;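 active means inhibition above about 50% at the single test dose, limit read from the data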;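 further: plate controls were DMSO with enzyme for no effect and no enzyme buffer wells for full effect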
# SENP8 block-2: human SENP8 protease inhibitors, primary screen, biochemical, fluorescence, Nedd8 protein substrate, uHTS; recombinant SENP8; inhibition, % at 20 µM; 360,000 compounds, 0.64% hits; AID 602440, 2012; in the data active means inhibition mostly above about 40%, no sharp cut-off; inactive means mostly below about 27%
# SENP6 inh: SENP6 protease inhibitors, primary screen, biochemical, luminescence, uHTS | Sentrin-specific protease 6 (Homo sapiens), Q9GZR1 | Recombinant SENP6 catalytic domain, aminoluciferin luminescence | inhibition, % at 10 µM | 330,000 compounds, 1.8% hits;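 active means inhibition above about 50% at the single tested dose, limit read from the data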;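 further: plate controls were DMSO wells with enzyme for no effect and DMSO wells lacking enzyme for full effect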
# Target sequence (Q9GZR1 628-1112 limits assumed): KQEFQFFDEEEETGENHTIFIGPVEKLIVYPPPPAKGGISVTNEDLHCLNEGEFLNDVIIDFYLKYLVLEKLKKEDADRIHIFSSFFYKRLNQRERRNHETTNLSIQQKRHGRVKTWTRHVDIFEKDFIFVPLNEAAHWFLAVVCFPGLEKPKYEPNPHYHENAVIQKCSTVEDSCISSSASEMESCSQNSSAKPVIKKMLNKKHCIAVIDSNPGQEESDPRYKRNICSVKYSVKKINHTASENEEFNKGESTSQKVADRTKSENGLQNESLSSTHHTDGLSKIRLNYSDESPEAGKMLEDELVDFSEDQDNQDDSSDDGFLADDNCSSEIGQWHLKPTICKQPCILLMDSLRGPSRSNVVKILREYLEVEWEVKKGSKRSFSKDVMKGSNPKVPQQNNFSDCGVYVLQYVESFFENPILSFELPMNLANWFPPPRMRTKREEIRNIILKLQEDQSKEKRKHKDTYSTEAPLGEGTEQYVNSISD
# * = called active by the depositor; . = no result shown.
SMILES,SENP1 inh,SENP8 block-1,Apaf-1 inh,SENP7 block,SENP8 block-2,SENP6 inh
Cc1c(C)n(CC(O)CSc2ccccc2)c2ccccc12 (centres undefined),2,.,.,.,8,.
Cc1ccc(-c2ccc3c(c2)O[C@H](CN(C)C(=O)Nc2ccc(C(F)(F)F)cc2)[C@H](C)CN([C@H](C)CO)S3(=O)=O)cc1,1,.,.,.,15,.
Cc1ccc(S(=O)(=O)N2CCOCC2)cc1NC(=O)CSc1nnc(COc2ccccc2F)n1N,1,.,.,.,12,.
COc1ccc(CNC(=O)c2c(N)n(CCCN3CCOCC3)c3nc4ccccc4nc23)cc1,-24,71*,87*,44,-301,68*
CN(C)c1ccc(/C=N/N2CCN(c3ccccn3)CC2)cc1,3,62*,-19,78*,11,74*
O=C(O)C(S)C(S)C(=O)O (centres undefined),3,.,.,.,49*,.
O=C(CCCN1C(=O)C(c2ccccc2)Oc2cccnc21)NCCc1ccc(Cl)cc1 (centres undefined),-2,-6,14,-4,0,-2
Cc1cccc(Oc2cc([N+](=O)[O-])cc3c2C(=O)Nc2ccccc2O3)c1,28,-3,16,1,16,-20
COc1cc(OC)cc(-c2oc(=O)c3cc(OC)c(OC)cc3c2C(F)(F)F)c1,2,4,10,0,2,8
Cc1cnn(-c2cc(N/N=C/c3ccccc3F)ncn2)c1,3,-1,1,-2,12,-10
COC(=O)c1ccc(NS(=O)(=O)NC(=O)c2cn(C)c3ccccc23)cc1,1,3,-12,0,17,-4
CN(C)CCCN(C(=O)c1ccc([N+](=O)[O-])s1)c1nc2cc3c(cc2s1)OCCO3,0,55*,17,5,19,47
Cc1ccc(Nc2nnc(-c3ccccc3N)o2)cc1C,0,-8,-2,63*,-433,-3
CC(=O)c1ccc(N2CCN(C(=O)Cc3ccccc3)CC2)c(F)c1,0,-1,3,2,-4,-18
Cc1[nH]c(N=Nc2ccccc2)nc1N=Nc1ccccc1,6,-6,13,1,68*,-31
COc1cccc(-c2c(-c3ccccc3OC)ncn2Cc2cccc(-c3ccccc3)c2)c1,-1,.,.,.,-13,.
CC(=O)[C@H]1[C@H](c2cccc(Cl)c2)C(C#N)(C#N)[C@@H]2c3ccccc3C=CN21,.,0,56*,8,.,67*
O=C1CCCCC1(c1ccccc1)c1ccccc1,-1,.,.,.,5,.
O=C(O)c1ccc(-c2ccccc2)[nH]1,-4,2,-1,0,8,-9
Cc1ccc(C(=O)COC(=O)c2cccc(O)c2)s1,1,83*,-6,95*,-4,93*
CCc1ccc(/C=C/C(=O)C2C(=O)c3ccccc3C2=O)cc1,7,-11,39,15,50*,-1
O=C(NCc1cccc(Br)c1)C1CC2Cn3c(nc4ccccc43)C2N1c1ccccc1 (centres undefined),-10,7,15,0,6,6
CC1Oc2ccccc2C=C1/C=N/Nc1ccc(C(=O)O)cc1 (centres undefined),-45,96*,4,89*,-276,96*
Cc1ccc2sc(C)cc(=O)c2c1,-8,.,.,.,-47,.
C#CCOCCOCCOCCNc1nc(N2CCOCC2)nc(N2CCN(C(=O)CCCCCCCCCCNC(=O)[C@@H](CCC(=O)O)n3cc(CCCCCN)nn3)CC2)n1,1,-2,-11,-1,8,-5
SMILES,SENP1 inh,SENP8 block-1,Apaf-1 inh,SENP7 block,SENP8 block-2,SENP6 inh
CC(=O)NC(c1cccs1)c1cc([N+](=O)[O-])c2cccnc2c1O (centres undefined),-5,.,.,.,45*,.
CCn1c(CC(=O)Nc2ccc(OC)cc2)nnc1SCC(=O)N1CCOCC1,2,-11,1,8,6,-14
C/C(=N\OCC(=O)Nc1nc2ccccc2s1)c1ccccc1,0,26,12,13,9,45
COc1ccccc1C(=O)N/C(=C/c1ccc(Br)cc1)C(=O)N1CCOCC1,3,.,.,.,19,.
O=C(NC(=O)c1ccccc1)Nc1ccccn1,2,94*,11,100*,3,99*
CN(C)c1ccc(/C=C2\N=C(c3ccc(Cl)c([N+](=O)[O-])c3)NC2=O)cc1,65*,10,7,1,35,15
CCOC(=O)c1ccc(N=Nc2c(C)c(C#N)c(O)[nH]c2=O)cc1,0,94*,-4,98*,25,92*
c1ccc(C2=Nc3ccccc3SC2c2nc3ccccc3[nH]2)cc1 (centres undefined),.,27,-15,54*,.,52*
COc1ccc(/C=C2/C(=O)N(c3c(F)c(F)c(F)c(F)c3F)N=C2C)cc1,2,-10,54*,-8,5,-5
O=C(O)c1ccccc1NS(=O)(=O)c1ccc(N/N=C/c2ccc(O)c(O)c2)c([N+](=O)[O-])c1,1,.,.,.,53*,.
COC1=CC(=O)c2c(ccc3ncnc(N)c23)C1=O,7,.,.,.,84*,.
CC(=O)Nc1ccc(NC(=O)CS(=O)(=O)c2cn(CC(=O)N3CCCC3)c3ccccc23)cc1,2,0,2,-3,0,-13
O=C(/C=C/c1ccccc1)c1c[nH]c2ccccc12,0,38,-27,84*,9,58*
O=C1OCCC1=CN1CCCCC1,1,.,.,.,-5,.
C/C(=N/OC(=O)c1ccc(Cl)cc1Cl)c1oc(C)nc1C,1,83*,-1,87*,21,90*
CS(=O)(=O)c1ccc(Cl)c(NC(=O)CCN2C(=O)NC3(CCCC3)C2=O)c1,-1,3,-5,-4,3,4
Cc1nn(-c2ccccc2)c(Cl)c1/C=C/C(=O)c1ccccc1,7,-14,25,4,42*,-3
Cc1ccc(Cc2c(-c3ccc(F)cc3)nc3c(C)cc(Br)cn23)cc1,40*,.,.,.,-3,.
Cc1cc(C)cc(C(=O)Nc2ccc(N3CCCC3)cc2)c1,-20,66*,12,56*,12,74*
Cc1occc1C(=O)Nc1cccc(C(F)(F)F)c1,-2,-1,12,11,11,7
O=C(NCc1ccccc1CN1CCCC1)c1cccc(S(=O)(=O)N2CCOCC2)c1,4,-9,10,-8,2,-12
CC(=O)c1c(C)oc2c1C(=O)c1ccccc1C2=O,11,.,.,.,41*,.
NC(=O)c1cc(N)ccc1N1CCCC1,9,8,44*,22,-397,17
COc1ccc(-n2nc3cc(C)c(N)cc3n2)cc1Cl,-23,24,18,5,-326,48
